Measurements from ChEMBL document CHEMBL1811814, “Synthesis and evaluation of indole, pyrazole, chromone and pyrimidine based conjugates for tumor growth inhibitory activities--development of highly efficacious cytotoxic agents” (Eur J Med Chem, 2010).

How the values were obtained:
Format in all cases: functional
SK-MEL-5 [1] = experiment: Growth inhibition of human SK-MEL-5 cells assessed tumor cell growth at 10^-5 M; design: scale not given: the % may be the effect or the level left
Summary of the method: (§1)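 NCI 60-human-tumor-cell-line panel screen. Each compound was tested at a single concentration of 10^-5 M, and percent growth of tumor cells was recorded for each cell line. Growth inhibition was expressed from these percent-growth values.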

RXF 393 [2] = experiment: Growth inhibition of human RXF393 cells
OVCAR-8 [3] = experiment: Growth inhibition of human OVCAR8 cells assessed tumor cell growth at 10^-5 M; design: scale not given: the % may be the effect or the level left; summary of the method: as §1
NCI-H23 = experiment: Growth inhibition of human NCI-H23 cells
UACC-62 = experiment: Growth inhibition of human UACC62 cells
HOP-92 = experiment: Growth inhibition of human HOP92 cells
BT-549 [4] = experiment: Growth inhibition of human BT549 cells
IGROV-1 = experiment: Growth inhibition of human IGROV1 cells assessed tumor cell growth at 10^-5 M; design: scale not given: the % may be the effect or the level left; summary of the method: as §1
DU-145 = experiment: Growth inhibition of human DU145 cells
NCI-H522 [5] = experiment: Growth inhibition of human NCI-H522 cells
786-0 [6] = experiment: Growth inhibition of human 786-0 cells assessed tumor cell growth at 10^-5 M; design: scale not given: the % may be the effect or the level left; summary of the method: as §1
RXF 393 [7] = experiment: Growth inhibition of human RXF393 cells assessed tumor cell growth at 10^-5 M; design: scale not given: the % may be the effect or the level left; summary of the method: as §1
HOP-62 = experiment: Growth inhibition of human HOP62 cells
OVCAR-5 = experiment: Growth inhibition of human OVCAR5 cells assessed tumor cell growth at 10^-5 M; design: scale not given: the % may be the effect or the level left; summary of the method: as §1
TK-10 = experiment: Growth inhibition of human TK10 cells assessed tumor cell growth at 10^-5 M; design: scale not given: the % may be the effect or the level left
Summary of the method: (§2)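 Single-dose screen at 10^-5 M across the 60 human tumor cell line panel, run to NCI standards. The value is the percent growth of each cell line in the presence of compound. Compounds active at this dose moved on to five-concentration testing (10^-4 to 10^-8 M).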

[8] = Growth inhibition of human Hs 578T cells
COLO 205 = experiment: Growth inhibition of human COLO205 cells
CAKI-1 [9] = experiment: Growth inhibition of human Caki1 cells assessed tumor cell growth at 10^-5 M; design: scale not given: the % may be the effect or the level left; summary of the method: as §1
CAKI-1 [10] = experiment: Growth inhibition of human Caki1 cells
786-0 [11] = experiment: Growth inhibition of human 786-0 cells
SF-268 = experiment: Growth inhibition of human SF268 cells assessed tumor cell growth at 10^-5 M; design: scale not given: the % may be the effect or the level left; summary of the method: as §1
HCT-116 = experiment: Growth inhibition of human HCT116 cells assessed tumor cell growth at 10^-5 M; design: scale not given: the % may be the effect or the level left; summary of the method: as §1
ACHN = experiment: Growth inhibition of human ACHN cells
U-251 [12] = experiment: Growth inhibition of human U251 cells
T47D = experiment: Growth inhibition of human T47D cells
KM12 = experiment: Growth inhibition of human KM12 cells
NCI-H322M [13] = experiment: Growth inhibition of human NCI-H322M cells assessed tumor cell growth at 10^-5 M; design: scale not given: the % may be the effect or the level left; summary of the method: as §1
HT-29 = experiment: Growth inhibition of human HT-29 cells
HL-60(TB) [14] = experiment: Growth inhibition of human HL-60(TB) cells assessed tumor cell growth at 10^-5 M; design: scale not given: the % may be the effect or the level left
Summary of the method: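 HL-60(TB), part of the 60-line panel, tested at a single concentration of 10^-5 M. The read-out is percent tumor cell growth relative to untreated growth.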

CCRF-CEM = experiment: Growth inhibition of human CCRF-CEM cells
A549 = experiment: Growth inhibition of human A549 cells assessed tumor cell growth at 10^-5 M; design: scale not given: the % may be the effect or the level left; summary of the method: as §1
OVCAR-8 [15] = experiment: Growth inhibition of human OVCAR8 cells
Malme-3M = experiment: Growth inhibition of human MALME-3M cells assessed tumor cell growth at 10^-5 M; design: scale not given: the % may be the effect or the level left; summary of the method: as §1
UACC-257 [16] = experiment: Growth inhibition of human UACC257 cells assessed tumor cell growth at 10^-5 M; design: scale not given: the % may be the effect or the level left; summary of the method: as §2
HL-60(TB) [17] = experiment: Growth inhibition of human HL-60(TB) cells
U-251 [18] = experiment: Growth inhibition of human U251 cells assessed tumor cell growth at 10^-5 M; design: scale not given: the % may be the effect or the level left; summary of the method: as §2
LOX IMVI = experiment: Growth inhibition of human LOXIMVI cells assessed tumor cell growth at 10^-5 M; design: scale not given: the % may be the effect or the level left; summary of the method: as §1
MDA-MB-468 = experiment: Growth inhibition of human MDA-MB-468 cells assessed tumor cell growth at 10^-5 M; design: scale not given: the % may be the effect or the level left; summary of the method: as §1
SK-MEL-5 [19] = experiment: Growth inhibition of human SK-MEL-5 cells
MDA-MB-231 = experiment: Growth inhibition of human MDA-MB-231 cells
MOLT-4 = experiment: Growth inhibition of human MOLT4 cells assessed tumor cell growth at 10^-5 M; design: scale not given: the % may be the effect or the level left; summary of the method: as §1
[20] = Growth inhibition of human RPMI8266 cells
PC-3 = experiment: Growth inhibition of human PC3 cells assessed tumor cell growth at 10^-5 M; design: scale not given: the % may be the effect or the level left; summary of the method: as §1
SF-295 = experiment: Growth inhibition of human SF295 cells assessed tumor cell growth at 10^-5 M; design: scale not given: the % may be the effect or the level left; summary of the method: as §1
BT-549 [21] = experiment: Growth inhibition of human BT549 cells assessed tumor cell growth at 10^-5 M; design: scale not given: the % may be the effect or the level left; summary of the method: as §1
SW-620 = experiment: Growth inhibition of human SW620 cells assessed tumor cell growth at 10^-5 M; design: scale not given: the % may be the effect or the level left; summary of the method: as §2
MDA-MB-435 = experiment: Growth inhibition of human MDA-MB-435 cells assessed tumor cell growth at 10^-5 M; design: scale not given: the % may be the effect or the level left; summary of the method: as §1
UACC-257 [22] = experiment: Growth inhibition of human UACC257 cells
SK-MEL-2 = experiment: Growth inhibition of human SK-MEL-2 cells assessed tumor cell growth at 10^-5 M; design: scale not given: the % may be the effect or the level left; summary of the method: as §1
NCI-H522 [23] = experiment: Growth inhibition of human NCI-H522 cells assessed tumor cell growth at 10^-5 M; design: scale not given: the % may be the effect or the level left; summary of the method: as §1
NCI-H322M [24] = experiment: Growth inhibition of human NCI-H322M cells
[25] = read-out: LC50 (the source's name)

For `O=C1Nc2ccccc2/C1=C/c1cn(C(=O)c2c(Cl)cccc2Cl)c2ccccc12`, the Activity (SK-MEL-5 [1]) was 63%, the GI50 (RXF 393 [2]) was 4.1 µM and the CC50 (RXF 393 [2]; [25]) was 43.6 µM. The Activity (OVCAR-8 [3]) was 52.3%, the GI50 (NCI-H23) was 4.1 µM and the LC50 (concentration killing 50% of cells) (NCI-H23) was 50.1 µM. The GI50 (UACC-62) was 4.9 µM, the CC50 (UACC-62; [25]) was 61.6 µM and the GI50 (HOP-92) was 1.5 µM. The CC50 (HOP-92; [25]) was greater than 100 µM, the GI50 (BT-549 [4]) was 2.4 µM and the CC50 (BT-549 [4]; [25]) was 37.1 µM. It also gave an Activity (IGROV-1) of 25.7%, a GI50 (DU-145) of 2.7 µM and a CC50 (DU-145; [25]) of 46.7 µM. The GI50 (NCI-H522 [5]) was 4.2 µM, the LC50 (concentration killing 50% of cells) (NCI-H522 [5]) was 54.9 µM and the Activity (786-0 [6]) was 57%. The Activity (RXF 393 [7]) was -4.1%, the GI50 (HOP-62) was 12.8 µM and the CC50 (HOP-62; [25]) was greater than 100 µM. The Activity (OVCAR-5) was 84.9%, the Activity (TK-10) was 90.7% and the GI50 [8] was 2.2 µM. For the same molecule, the CC50 [8, 25] was greater than 100 µM, the GI50 (COLO 205) was 7.6 µM and the LC50 (COLO 205) was 54.9 µM. It also gave an Activity (CAKI-1 [9]) of 18.7%, a GI50 (CAKI-1 [10]) of 1.9 µM and a CC50 (CAKI-1 [10]; [25]) greater than 100 µM. It also gave a GI50 (786-0 [11]) of 3.3 µM, a CC50 (786-0 [11]; [25]) of 91.2 µM and an Activity (SF-268) of 56.5%. For the same molecule, the Activity (HCT-116) was 26%, the GI50 (ACHN) was 3.1 µM and the CC50 (ACHN; [25]) was greater than 100 µM. It also gave a GI50 (U-251 [12]) of 3.4 µM, a CC50 (U-251 [12]; [25]) of 54.9 µM and a GI50 (T47D) of 4.1 µM. For the same molecule, the CC50 (T47D; [25]) was greater than 100 µM, the GI50 (KM12) was 1.8 µM and the CC50 (KM12; [25]) was 8.9 µM. For the same molecule, the Activity (NCI-H322M [13]) was 90.3%, the GI50 (HT-29) was 3.8 µM and the CC50 (HT-29; [25]) was 54.9 µM. The Activity (HL-60(TB) [14]) was 72.1%, the GI50 (CCRF-CEM) was 0.34 µM and the CC50 (CCRF-CEM; [25]) was greater than 100 µM. It also gave an Activity (A549) of 36.7%, a GI50 (OVCAR-8 [15]) of 4.1 µM and a CC50 (OVCAR-8 [15]; [25]) greater than 100 µM. It also gave an Activity (Malme-3M) of 116.7%, an Activity (UACC-257 [16]) of 79.1% and a GI50 (HL-60(TB) [17]) of 2.4 µM. For the same molecule, the CC50 (HL-60(TB) [17]; [25]) was greater than 100 µM, the Activity (U-251 [18]) was 35.8% and the Activity (LOX IMVI) was 48.4%. For the same molecule, the Activity (MDA-MB-468) was 32.6%, the GI50 (SK-MEL-5 [19]) was 7.6 µM and the CC50 (SK-MEL-5 [19]; [25]) was 45.7 µM. The GI50 (MDA-MB-231) was 3.1 µM, the CC50 (MDA-MB-231; [25]) was greater than 100 µM and the Activity (MOLT-4) was 43.9%. The GI50 [20] was 3.4 µM, the CC50 [20, 25] was greater than 100 µM and the Activity (PC-3) was 41.7%. The Activity (SF-295) was 44.5%, the Activity (BT-549 [21]) was 51.7% and the Activity (SW-620) was 45.4%. The Activity (MDA-MB-435) was 85.6%, the GI50 (UACC-257 [22]) was 5 µM and the CC50 (UACC-257 [22]; [25]) was 95.4 µM. For the same molecule, the Activity (SK-MEL-2) was 39.9%, the Activity (NCI-H522 [23]) was 55.3% and the GI50 (NCI-H322M [24]) was 2.9 µM. The CC50 (NCI-H322M [24]; [25]) was greater than 100 µM.
